Consider eight compounds from ChEMBL document CHEMBL1141655, “Structure-activity relationships of Bak derived peptides: affinity and specificity modulations by amino acid replacement” (Eur J Med Chem, 2008).

A short description of test [1]: Selectivity ratio of EC50 for recombinant Bcl-2 to EC50 for recombinant Bcl-XL.
The target of test [2] is Apoptosis regulator Bcl-2 (Homo sapiens, UniProt P10415). As to the kind of experiment: Binding affinity to recombinant Bcl-2 expressed in Escherichia coli BL21 by fluorescence polarization assay. Summed up:
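GST-Bcl-2 lacking C-terminal 21 residues, glutathione-resin purified, dialysed into 20 mM phosphate pH 7.4, 1 mM EDTA, 50 mM NaCl. Competition FP: fluorescein N-terminal Bak BH3 probe 15 nM, protein 1 µM, peptide final 10^-9 to 10^-4 M with 0.05% pluronic acid; 30 min room temperature; ex 485/em 535 nm, mP. EC50 from sigmoidal dose-response, n = 2, triplicate.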
On the technique in general: In fluorescence polarisation assays a small probe gives low polarisation when free and higher when bound to something large.

For test [3], the target named is Bcl-2-like protein 1 (Homo sapiens, UniProt Q07817). In words: Binding affinity to recombinant Bcl-XL expressed in Escherichia coli BL21 by fluorescence polarization assay.
Bcl-2-like protein 1, sequence (Q07817 whole entry): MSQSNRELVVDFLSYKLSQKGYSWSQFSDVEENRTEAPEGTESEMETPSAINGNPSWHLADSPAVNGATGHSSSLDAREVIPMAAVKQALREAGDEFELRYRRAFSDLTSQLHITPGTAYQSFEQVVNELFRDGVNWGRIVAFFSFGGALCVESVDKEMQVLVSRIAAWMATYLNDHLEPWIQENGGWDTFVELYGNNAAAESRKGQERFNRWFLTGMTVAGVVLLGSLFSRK

Apoptosis regulator Bcl-2, sequence (P10415 whole entry): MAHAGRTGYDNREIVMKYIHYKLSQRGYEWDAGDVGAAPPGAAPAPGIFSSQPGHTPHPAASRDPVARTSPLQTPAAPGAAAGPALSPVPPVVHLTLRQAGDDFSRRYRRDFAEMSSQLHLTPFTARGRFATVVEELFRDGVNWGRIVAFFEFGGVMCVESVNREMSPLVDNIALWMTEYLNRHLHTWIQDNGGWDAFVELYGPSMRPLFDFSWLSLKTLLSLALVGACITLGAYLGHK

For `CC[C@H](C)[C@H](NC(=O)[C@H](C)NC(=O)[C@H](CC(C)C)NC(=O)[C@H](CCC(N)=O)NC(=O)[C@H](CCCNC(=N)N)NC(=O)CNC(=O)[C@@H](NC(=O)[C@H](CCC(N)=O)NC(=O)CN)C(C)C)C(=O)N[C@H](C(=O)NCC(=O)N[C@@H](CC(=O)O)C(=O)N[C@@H](CC(=O)O)C(=O)N[C@@H](Cc1ccc(Cl)cc1)C(=O)N[C@@H](CC(N)=O)C(=O)N[C@@H](CCCNC(=N)N)C(=O)O)[C@@H](C)CC`, the Ratio EC50 in test [1] turned out to be 30. The figures for the EC50 in test [2] and in test [3] were 1.14 µM and 38 nM, respectively.

Consider `CC[C@H](C)[C@H](NC(=O)[C@H](C)NC(=O)[C@H](CCSC)NC(=O)[C@H](CCC(N)=O)NC(=O)[C@H](CCCN=C(N)N)NC(=O)CNC(=O)[C@@H](NC(=O)[C@H](CCC(N)=O)NC(=O)CN)C(C)C)C(=O)N[C@H](C(=O)NCC(=O)N[C@@H](CC(=O)O)C(=O)N[C@@H](CC(=O)O)C(=O)N[C@H](C(=O)N[C@@H](CC(N)=O)C(=O)N[C@@H](CCCN=C(N)N)C(=O)O)[C@@H](C)CC)[C@@H](C)CC`, for which the EC50 in test [2] is 29.9 µM; in test [3] it was 1430 nM.

`CC[C@H](C)[C@H](NC(=O)[C@H](C)NC(=O)[C@H](CC(C)C)NC(=O)[C@H](CCC(N)=O)NC(=O)[C@H](CCCN=C(N)N)NC(=O)CNC(=O)[C@@H](NC(=O)[C@H](CCC(N)=O)NC(=O)CN)C(C)C)C(=O)N[C@@H](Cc1ccc(-c2ccccc2)cc1)C(=O)NCC(=O)N[C@@H](CC(=O)O)C(=O)N[C@@H](CC(=O)O)C(=O)N[C@H](C(=O)N[C@@H](CC(N)=O)C(=O)N[C@@H](CCCN=C(N)N)C(=O)O)[C@@H](C)CC`: the EC50 in test [2] came to 20.7 µM; in test [3], 1250 nM.

With `CC[C@H](C)[C@H](NC(=O)[C@H](C)NC(=O)[C@H](CC(C)C)NC(=O)[C@H](CCC(N)=O)NC(=O)[C@H](CCCNC(=N)N)NC(=O)CNC(=O)[C@@H](NC(=O)[C@H](CCC(N)=O)NC(=O)CN)C(C)C)C(=O)N[C@@H](Cc1c[nH]c2ccccc12)C(=O)NCC(=O)N[C@@H](CC(=O)O)C(=O)N[C@@H](CC(=O)O)C(=O)N[C@H](C(=O)N[C@@H](CC(N)=O)C(=O)N[C@@H](CCCNC(=N)N)C(=O)O)[C@@H](C)CC`, the Ratio EC50 in test [1] was found to be 7. Besides, the 50% effective concentration (EC50) in test [2] came out at 2.8 µM; in test [3], 375 nM.

On to `CC[C@H](C)[C@H](NC(=O)[C@H](C)NC(=O)[C@H](CC(C)C)NC(=O)[C@H](CCC(N)=O)NC(=O)[C@H](CCCNC(=N)N)NC(=O)CNC(=O)[C@H](Cc1ccc2ccccc2c1)NC(=O)[C@H](CCC(N)=O)NC(=O)CN)C(=O)N[C@H](C(=O)NCC(=O)N[C@@H](CC(=O)O)C(=O)N[C@@H](CC(=O)O)C(=O)N[C@H](C(=O)N[C@@H](CC(N)=O)C(=O)N[C@@H](CCCNC(=N)N)C(=O)O)[C@@H](C)CC)[C@@H](C)CC`, for which the Ratio EC50 in test [1] is 17. For the same compound, the figures for the EC50 in test [2] and in test [3] were 6.13 µM and 350 nM, respectively.

Turning to `CC[C@H](C)[C@H](NC(=O)[C@H](C)NC(=O)[C@H](Cc1ccc2ccccc2c1)NC(=O)[C@H](CCC(N)=O)NC(=O)[C@H](CCCNC(=N)N)NC(=O)CNC(=O)[C@@H](NC(=O)[C@H](CCC(N)=O)NC(=O)CN)C(C)C)C(=O)N[C@H](C(=O)NCC(=O)N[C@@H](CC(=O)O)C(=O)N[C@@H](CC(=O)O)C(=O)N[C@H](C(=O)N[C@@H](CC(N)=O)C(=O)N[C@@H](CCCNC(=N)N)C(=O)O)[C@@H](C)CC)[C@@H](C)CC`, the Ratio EC50 in test [1] came out at 133. In addition, the EC50 in test [2] was 17 µM; in test [3] it was 127 nM.

`CCCC[C@H](NC(=O)[C@H](CCC(N)=O)NC(=O)CN)C(=O)NCC(=O)N[C@@H](CCCN=C(N)N)C(=O)N[C@@H](CCC(N)=O)C(=O)N[C@@H](CC(C)C)C(=O)N[C@@H](C)C(=O)N[C@H](C(=O)N[C@H](C(=O)NCC(=O)N[C@@H](CC(=O)O)C(=O)N[C@@H](CC(=O)O)C(=O)N[C@H](C(=O)N[C@@H](CC(N)=O)C(=O)N[C@@H](CCCN=C(N)N)C(=O)O)[C@@H](C)CC)[C@@H](C)CC)[C@@H](C)CC`: the results for the EC50 in test [2] and in test [3] were 0.757 µM and 71 nM, respectively.

For `CC[C@H](C)[C@H](NC(=O)[C@H](C)NC(=O)[C@H](CC(C)C)NC(=O)[C@H](CCC(N)=O)NC(=O)[C@H](CCCNC(=N)N)NC(=O)CNC(=O)[C@@H](NC(=O)[C@H](CCC(N)=O)NC(=O)CN)C(C)C)C(=O)N[C@H](C(=O)NCC(=O)N[C@@H](CC(=O)O)C(=O)N[C@@H](CC(=O)O)C(=O)N[C@@H](Cc1ccc([N+](=O)[O-])cc1)C(=O)N[C@@H](CC(N)=O)C(=O)N[C@@H](CCCNC(=N)N)C(=O)O)[C@@H](C)CC`, in test [1], the Ratio EC50 was 13. Moreover, the EC50 in test [2] is 8.02 µM; in test [3] it was 594 nM.

The EC50 is the concentration giving half of the maximal effect.
